Data on 4 compounds can be found in ChEMBL document CHEMBL1138022, “Structurally simplified macrolactone analogues of halichondrin B” (Bioorg Med Chem Lett, 2004).

In assay [1] the test system is P388. Put plainly: Fold resistance calculated as the inhibition concentration ratio between retrovirally transformed P388/VMDRC.04 and parental P388 cells. In kind it is functional. Put shortly:
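P-glycoprotein-mediated efflux assessed in murine P388/VMDRC.04, a retrovirally transformed multidrug-resistant subline of P388/S leukemia cells, alongside parental P388 cells. Growth inhibition IC50 was measured in each line. Fold resistance is the IC50 ratio of P388/VMDRC.04 to parental P388.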

In assay [2] the test system is DLD-1. Description: In vitro inhibitory concentration required to inhibit the growth of DLD-1 cells under continuous exposure conditions for 3-4 days. In kind it is functional, cell-based. Particulars: Homo sapiens. Put shortly:
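Human colon cancer DLD-1 cells were exposed to compound continuously for 3–4 days and growth inhibition was measured. IC50 is given ± SEM, with n the number of experiments.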

The test system of assay [3] is U-937. Description: In vitro inhibitory concentration required to inhibit the growth of U937 cells was determined by mitotic block reversibility assay. In kind it is functional. The following applies: Homo sapiens. Put shortly:
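Reversibility assay in human histiocytic lymphoma U937 cells. After drug washout, flow cytometry scored whether a complete mitotic block was still maintained 10 h later.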

As for `C=C1C[C@@H]2CC[C@@]34C[C@@H]5O[C@@H]6C(O[C@H]7CC[C@H](CC(=O)O[C@@H]8[C@@H](OC)[C@H](CCO)O[C@H]8C[C@H]8O[C@@H](CC[C@@H]1O2)C[C@@H](C)C8=C)O[C@@H]7[C@@H]6O3)[C@H]5O4`, the FR in assay [1] is 2.8. In assay [2], this compound yielded an IC50 of 0.97 nM. The compound also registered an IC99 in assay [3] of 0.1 µM.
As for `C=C1C[C@@H]2CC[C@@]34C[C@@H]5O[C@@H]6C(O[C@H]7CC[C@H](CC(=O)O[C@@H]8[C@@H](OC)[C@@H](O)[C@@H](CC(O)CO)O[C@H]8C[C@H]8O[C@@H](CC[C@@H]1O2)C[C@@H](C)C8=C)O[C@@H]7[C@@H]6O3)[C@H]5O4` (some centres not stated), the FR in assay [1] is on record as 20. The same compound came in with an IC50 in assay [2] of 12 nM. Further, in assay [3], it took 0.065 µM to reach the 99% level (IC99).
For the compound `C=C1C[C@@H]2CC[C@@]34C[C@@H]5O[C@@H]6C(O[C@H]7CC[C@H](CC(=O)O[C@@H]8[C@@H](OC)[C@H](O)[C@H](CCOC)O[C@H]8C[C@H]8O[C@@H](CC[C@@H]1O2)C[C@@H](C)C8=C)O[C@@H]7[C@@H]6O3)[C@H]5O4`, the FR in assay [1] was 1.6. For the same compound, in assay [2], it took 1.8 nM to reach half-maximal inhibition (IC50). This compound yielded an IC99 in assay [3] of over 1 µM.
On to `C=C1C2C[C@@H]3O[C@@H](C[C@H](O)CO)[C@H](OC)[C@H]3OC(=O)C[C@H]3CC[C@@H]4OC5[C@H]6O[C@H]7C[C@](CC[C@H]8CC(=C)[C@H](CC[C@@H](C[C@H]1C)O2)O8)(OC6[C@H]4O3)O[C@H]57`, for which, in assay [1], the FR is 8.2. Further, in assay [2], the IC50 came out at 6.4 nM. The compound also yielded an IC99 in assay [3] of 0.1 µM.
